According to ChEMBL document CHEMBL4808182, “Discovery of the Soluble Guanylate Cyclase Activator Runcaciguat (BAY 1101042)” (J Med Chem, 2021):
pEC50, pIC50: −log10 of the molar value. Activity calls are given as the source filed them. The rule behind the calls is not given here.

How the values were obtained:
[1] = target: T1, Guanylate cyclase soluble subunit alpha-1 (Rattus norvegicus) (UniProt P19686); assay: Activation of recombinant rat sGC alpha1 subunit expressed in CHO cells assessed as induction of [32P-cGMP] formation by measuring fold change at 0.01 uM using alpha-[32P-GTP] as substrate measured after 6 mins by luminescence assay; settings: filed as activator
T1 sequence (whole entry): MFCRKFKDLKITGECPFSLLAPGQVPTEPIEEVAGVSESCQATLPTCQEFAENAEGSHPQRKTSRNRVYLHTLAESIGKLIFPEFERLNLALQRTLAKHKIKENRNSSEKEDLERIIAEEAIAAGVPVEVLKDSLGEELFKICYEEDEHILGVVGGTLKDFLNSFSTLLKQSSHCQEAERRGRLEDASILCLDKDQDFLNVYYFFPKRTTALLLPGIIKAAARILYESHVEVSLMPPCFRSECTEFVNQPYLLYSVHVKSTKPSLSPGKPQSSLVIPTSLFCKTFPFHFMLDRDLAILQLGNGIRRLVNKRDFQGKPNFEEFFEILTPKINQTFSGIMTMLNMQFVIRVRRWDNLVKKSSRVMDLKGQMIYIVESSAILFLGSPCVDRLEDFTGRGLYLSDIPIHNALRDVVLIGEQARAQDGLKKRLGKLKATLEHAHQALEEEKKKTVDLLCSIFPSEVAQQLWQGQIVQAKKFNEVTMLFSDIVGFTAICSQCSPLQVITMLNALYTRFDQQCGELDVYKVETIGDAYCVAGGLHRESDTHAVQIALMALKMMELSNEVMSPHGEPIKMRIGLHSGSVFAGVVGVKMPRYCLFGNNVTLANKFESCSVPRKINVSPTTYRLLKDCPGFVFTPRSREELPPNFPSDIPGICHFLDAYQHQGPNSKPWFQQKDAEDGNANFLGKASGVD
Method in brief: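 Highly purified recombinant sGC enzyme was tested for stimulation of cGMP production across 0.01 to 100 μM of compound. The read-out was fold activation over basal enzyme activity. The method followed earlier published sGC stimulator/activator characterization.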

[2] = Half life in Beagle dog at 0.3 mg/kg, iv measured up to 24 hrs by LC-MS analysis; assay type: ADME, organism-based, Canis lupus familiaris; settings: in vivo
[3] = Oral bioavailability in Wistar rat at 0.3 mg/kg measured up to 24 hrs by LC-MS analysis; assay type: ADME, organism-based; settings: in vivo
[4] = Half life in Wistar rat at 0.3 mg/kg, iv measured up to 24 hrs by LC-MS analysis; assay type: ADME, organism-based; settings: in vivo
Rattus norvegicus [5] = assay: Increase in heart rate in spontaneous hypertensive Wistar rat at 0.1 to 3 mg/kg, po by radiotelemetry relative to control; assay type: functional; settings: dose 0.1-3 mg/kg
Method in brief: (§1)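 Spontaneously hypertensive rats were given single oral doses of 0.1–3.0 mg/kg. Mean arterial pressure and heart rate were monitored for at least 24 h post dose, as % change.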

[6] = Induction of CYP3A4 in human hepatocytes using phenacetin as substrate incubated for 60 mins by LC-MS/MS analysis; settings: 1 h
Heart = assay: Reduction in coronary perfusion pressure in heart isolated from Wistar rat at highest concentration relative to control; assay type: functional; set-up: scale not given: the % may be the effect or the level left
Method in brief: (§2)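 Rat hearts in Langendorff perfusion were exposed to 10 nM–10 μM. Coronary perfusion pressure, heart rate, LVDP and +dp/dt were recorded.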

[7] = Blood clearance in Beagle dog at 0.3 mg/kg, iv measured up to 24 hrs by LC-MS analysis; assay type: ADME, organism-based, Canis lupus familiaris; settings: whole blood
Coronary artery = assay: Vasorelaxant activity in porcine coronary artery assessed as inhibition of U-46619-induced contractions; assay type: functional, tissue-based; settings: Sus scrofa
Saphenous artery = assay: Vasorelaxant activity in Chinchilla rabbit saphenous artery assessed as inhibition of phenylephrine-induced contractions; assay type: functional, tissue-based; settings: Oryctolagus cuniculus
Rattus norvegicus [8] = assay: In vivo activation of sGC in po dosed renin-transgenic rat carrying [RenTG(mRRen2)27] gene assessed as decrease in proteinuria pretreated with NO-synthase inhibitor L-NAME followed by compound administration twice daily for 21 days; assay type: functional, organism-based; settings: dose 1-10 mg/kg, time 21.0 day
Method in brief: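 L-NAME-treated renin transgenic rats were dosed BID. At study end, protein-to-creatinine ratio (mg/mmol) came from urinary protein and creatinine. Creatinine clearance (mL/min) came from plasma and urinary creatinine plus urine volume.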

Rattus norvegicus [9] = assay: Effect on heart rate in spontaneous hypertensive Wistar rat at 0.1 mg/kg, po by radiotelemetry; assay type: functional, organism-based; method in brief: as §1
[10] = Volume of distribution at steady state in Wistar rat at 0.3 mg/kg, iv measured up to 24 hrs by LC-MS analysis; assay type: ADME, organism-based; settings: in vivo, read-out: Vdss
Rattus norvegicus [11] = assay: In vivo activation of sGC in Wistar rate assessed as decrease in blood pressure at 0.03 to 0.1 mg/kg, iv administered as bolus injection; assay type: functional, organism-based; settings: dose 0.03-0.1 mg/kg
Method in brief: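 Anaesthetized rats received an iv bolus of 0.03 or 0.1 mg/kg, with or without ODQ pretreatment. Blood pressure and heart rate were recorded over time.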

[12] = Volume of distribution at steady state in Beagle dog at 0.3 mg/kg, iv measured up to 24 hrs by LC-MS analysis; assay type: ADME, organism-based, Canis lupus familiaris; settings: in vivo, read-out: Vdss
CHO = assay: Activation of recombinant rat sGC expressed in CHO cells in presence of NO-donor S-nitroso N-acetyL-penicillamine by luminescence assay; assay type: cell-based; settings: filed as activator
Method in brief: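 Rat sGC-overexpressing CHO reporter cells were treated with test compound combined with NO donor SNAP, and the luminescence signal was read.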

[13] = Half life in cynomolgus monkey at 0.1 mg/kg, iv measured up to 24 hrs by LC-MS analysis; assay type: ADME, organism-based, Macaca fascicularis; settings: in vivo
[14] = Activation of recombinant rat sGC expressed in CHO cells by luminescence assay; assay type: cell-based; settings: CHO
Method in brief: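 Stable CHO reporter cell line overexpressing rat sGC; cGMP formation read as luminescence. EC50 from concentration–response. MEC taken as lowest concentration giving at least threefold increase in basal luminescence.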

[15] = target: T1, Guanylate cyclase soluble subunit alpha-1 (Rattus norvegicus); assay: Activation of recombinant rat sGC alpha1 subunit expressed in CHO cells assessed as induction of [32P-cGMP] formation at 0.01 to 100 uM using alpha-[32P-GTP] as substrate measured after 6 mins in presence of ODQ by luminescence assay; assay type: cell-based; settings: filed as activator, dose 0.01-100 µM
Rattus norvegicus [16] = assay: In vivo activation of sGC in po dosed renin-transgenic rat carrying [RenTG(mRRen2)27] gene assessed as decrease in mortality pretreated with NO-synthase inhibitor L-NAME followed by compound administration twice daily for 21 days and measured on day 1, 8 and 15; assay type: functional, organism-based; settings: dose 1-10 mg/kg, time 21.0 day
Method in brief: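 L-NAME-treated renin transgenic rats were dosed at 1, 3 or 10 mg/kg BID, with placebo controls (n = 24 placebo, 18 per dose). Mortality was recorded.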

[17] = Oral bioavailability in cynomolgus monkey at 0.1 mg/kg measured up to 24 hrs by LC-MS analysis; assay type: ADME, organism-based, Macaca fascicularis; settings: in vivo
Rattus norvegicus [18] = assay: Effect on blood pressure in normotensive Wistar rat at 1 to 3 mg/kg, po by radiotelemetry; assay type: functional, organism-based; settings: dose 1-3 mg/kg
Rattus norvegicus [19] = species: Rattus norvegicus; assay: Effect on contractility in Wistar rat; assay type: functional; method in brief: as §2
Rattus norvegicus [20] = species: Rattus norvegicus; assay: Effect on heart rate in Wistar rat; assay type: functional; method in brief: as §2
Rattus norvegicus [21] = assay: Effect on blood pressure in spontaneous hypertensive Wistar rat at 0.1 mg/kg, po by radiotelemetry; assay type: functional, organism-based; method in brief: as §1

- fold change (FC) [1]: 2.6
- half-life [2]: 4.3 h
- bioavailability [3]: 95%
- half-life [4]: 7.5 h
- Activity [6]: 256 nM
- clearance [7]: 23.3 mL/min/kg
- pIC50 (Coronary artery): 6.86
- pIC50 (Saphenous artery): 6.70
- Vd [10]: 1.4 L/kg
- Vd [12]: 2.8 L/kg
- half-life [13]: 10 h
- pEC50 [14]: 7.95
- Activity [15]: Active
- bioavailability [17]: 81%
Compound: C[C@H]([C@H](C(=O)Nc1cc([C@@H](CC(=O)O)C2CC2)ccc1Cl)c1ccc(Cl)cc1)C(F)(F)F [RUNCACIGUAT]
- Activity (Rattus norvegicus [5]): <=20%
- Activity (Heart): 45%
- Activity (Rattus norvegicus [8]): Dose-Dependent Effect
- Activity (Rattus norvegicus [9]): inactive
- Activity (Rattus norvegicus [11]): Dose-Dependent Effect
- Activity (CHO): Active
- Activity (Rattus norvegicus [16]): Dose-Dependent Effect
- Activity (Rattus norvegicus [18]): inactive
- Activity (Rattus norvegicus [19]): inactive
- Activity (Rattus norvegicus [20]): inactive
- Activity (Rattus norvegicus [21]): inactive
